Data from ChEMBL document CHEMBL2311534, “Synthesis and antiplasmodial evaluation of novel (4-aminobutyloxy)quinolines” (Bioorg Med Chem Lett, 2013).

Experiments:
Plasmodium falciparum [1] = assay: Antiplasmodial activity against erythrocyte form of chloroquine-sensitive Plasmodium falciparum D10 by parasite lactate dehydrogenase assay; assay type: functional, organism-based
In short: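 Asexual erythrocyte-stage cultures were maintained by a modified Trager–Jensen method. Samples were made as 20 mg/mL stocks in 100% DMSO and diluted in complete medium. The top test concentration was 100 µg/mL, with twofold serial dilution to 10 concentrations (lowest 0.2 µg/mL). Growth was read by parasite lactate dehydrogenase assay in triplicate on one occasion. IC50 came from full dose-response curves.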

CHO = assay: Cytotoxicity against CHO cells by MTT assay; assay type: cell-based; settings: Cricetulus griseus
In short: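 CHO cell growth and survival was read colorimetrically with MTT. Samples were diluted in complete medium on the day of testing as 10-fold serial dilutions to 6 concentrations (100 down to 0.001 µg/mL). Emetine served as reference. Tests were run in triplicate on one occasion. IC50 was obtained by non-linear dose-response curve fitting.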

[2] = Selectivity index, ratio of IC50 for CHO cells to IC50 for chloroquine-sensitive Plasmodium falciparum D10; assay type: toxicity, cell-based; settings: hamster, read-out: Ratio IC50
In short: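 Computed as IC50 from the CHO MTT assay divided by IC50 from the D10 pLDH assay. Both IC50 values came from full dose-response curves, each run in triplicate on one occasion.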

Plasmodium falciparum [3] = assay: Antiplasmodial activity against erythrocyte form of chloroquine-resistant Plasmodium falciparum Dd2 by parasite lactate dehydrogenase assay; assay type: functional, organism-based
In short: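 Continuous culture of asexual erythrocyte stages (modified Trager–Jensen); growth read by parasite lactate dehydrogenase assay (modified Makler). Samples from 20 mg/mL DMSO stock, diluted in complete medium; full dose-response, twofold serial dilutions from 100 µg/mL to 0.2 µg/mL (10 concentrations); chloroquine reference. Triplicate on one occasion; IC50 from non-linear curve fitting.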

Plasmodium falciparum [4] = assay: Resistance index, ratio of IC50 for chloroquine-resistant Plasmodium falciparum Dd2 to IC50 for chloroquine-sensitive Plasmodium falciparum D10; assay type: functional

CCN(CC)CCCCOc1ccc(Cl)c2cccnc12
IC50 (Plasmodium falciparum [1]): 17.2 µM

CCN(CC)CCC(C)COc1c(Cl)cc(Cl)c2cccnc12 (configuration not stated)
IC50 (Plasmodium falciparum [1]): 8.08 µM

Clc1ccc(CNCCCCOc2ccc3ncccc3c2)cc1
IC50 (CHO): 211 µM | IC50 (Plasmodium falciparum [1]): 7.29 µM | selectivity ratio [2]: 29 | IC50 (Plasmodium falciparum [3]): > 1 µM

CC[C@H]1CN2CCc3cc(OC)c(OC)cc3[C@@H]2C[C@@H]1C[C@H]1NCCc2cc(OC)c(OC)cc21 [EMETINE]
IC50 (CHO): 0.17 µM

CCN(CC)CCCCOc1cccc2cccnc12
IC50 (Plasmodium falciparum [1]): 49.2 µM

CCN(CC)CCC(C)Cc1cc(Cl)c2cccnc2c1O (configuration not stated)
Ratio IC50 (Plasmodium falciparum [4]): 0.15 | IC50 (CHO): 4.8 µM | IC50 (Plasmodium falciparum [1]): 1.01 µM | selectivity ratio [2]: 5 | IC50 (Plasmodium falciparum [3]): 0.15 µM

Cc1ccc2c(Cl)cc(Cl)c(OCC(C)CCNCc3ccc(Cl)cc3)c2n1 (configuration not stated)
Ratio IC50 (Plasmodium falciparum [4]): 0.11 | IC50 (CHO): 4.11 µM | IC50 (Plasmodium falciparum [1]): 2.44 µM | selectivity ratio [2]: 2 | IC50 (Plasmodium falciparum [3]): 0.26 µM

CCN(CC)CCC(C)COc1c(I)cc(I)c2cccnc12 (configuration not stated)
IC50 (Plasmodium falciparum [1]): 13.9 µM

CCN(CC)CCC(C)COc1cccc2cccnc12 (configuration not stated)
IC50 (Plasmodium falciparum [1]): 100 µM

CCN(CC)CCCCOc1c(I)cc(Cl)c2cccnc12
IC50 (Plasmodium falciparum [1]): 9.02 µM

CCN(CC)CCC(C)COc1c(I)cc(Cl)c2cccnc12 (configuration not stated)
IC50 (Plasmodium falciparum [1]): 13 µM

CCN(CC)CCCCOc1ccc2ncccc2c1
IC50 (Plasmodium falciparum [1]): 6.02 µM

CCN(CC)CCCCOc1cccc2ncccc12
IC50 (Plasmodium falciparum [1]): 10.2 µM

CC(CCNCc1ccc(Cl)cc1)COc1cccc2ncccc12 (configuration not stated)
IC50 (Plasmodium falciparum [1]): 23.1 µM

CCN(CC)CCC(C)COc1c(Br)cc(Br)c2cccnc12 (configuration not stated)
IC50 (Plasmodium falciparum [1]): 8.65 µM

CC(CCNCc1ccc(Cl)cc1)COc1c(I)cc(I)c2cccnc12 (configuration not stated)
IC50 (Plasmodium falciparum [1]): 9.15 µM

Clc1ccc(CNCCCCOc2cccc3ncccc23)cc1
IC50 (CHO): 237 µM | IC50 (Plasmodium falciparum [1]): 7.01 µM | selectivity ratio [2]: 34

CC(CCNCc1ccc(Cl)cc1)COc1cccc2cccnc12 (configuration not stated)
IC50 (Plasmodium falciparum [1]): 5.64 µM

Clc1ccc(CNCCCCOc2ccc(Cl)c3cccnc23)cc1
IC50 (Plasmodium falciparum [1]): 9.99 µM

CCN(CC)CCC(C)COc1c(Cl)cc(Cl)c2ccc(C)nc12 (configuration not stated)
Ratio IC50 (Plasmodium falciparum [4]): 0.17 | IC50 (CHO): 224 µM | IC50 (Plasmodium falciparum [1]): 3.95 µM | selectivity ratio [2]: 57 | IC50 (Plasmodium falciparum [3]): 0.68 µM
